Data from ChEMBL document CHEMBL4402565, “α-Ketoamides as Broad-Spectrum Inhibitors of Coronavirus and Enterovirus Replication: Structure-Based Design, Synthesis, and Activity Assessment” (J Med Chem, 2020).
pEC50, pIC50: −log10 of the molar value.

How the values were obtained:
[1] = Inhibition of Enterovirus A71 protease 3C using DabcylKEALFQ-GPPQF-E(Edans)-NH2 as substrate incubated for 10 mins by fluorospectrometry
In short: (§1)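 FRET cleavage assay in 20 mM Tris-HCl, 100 mM NaCl, 1 mM EDTA, 1 mM DTT, pH 7.3. Final enzyme 2 μM for CVB3 3Cpro or 3 μM for EV-A71 3Cpro, preincubated with inhibitor (0–100 μM) for 10 min at 37 °C. Reaction started with 20 μM final Dabcyl-KEALFQ↓GPPQF-E(Edans)-NH₂. Edans dequenching read at ex 360/em 460 nm. Triplicate, mean ± SD.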

[2] = Inhibition of […] protease 3C using DabcylKEALFQ-GPPQF-E(Edans)-NH2 as substrate incubated for 10 mins by fluorospectrometry; design: species or system Coxsackievirus; in short: as §1
[3] = Inhibition of SARS coronavirus M protease using Dabcyl-KTSAVLQ-SGFRKM-E(Edans)-NH2 as substrate incubated for 10 mins by fluorospectrometry; design: species or system Severe acute respiratory syndrome-related coronavirus
In short: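 FRET cleavage assay with 0.5 µM recombinant SARS-CoV Mpro (authentic termini) in 20 mM Tris-HCl, 100 mM NaCl, 1 mM EDTA, 1 mM DTT, pH 7.3. Enzyme was preincubated with inhibitor (0–100 µM) for 10 min at 37 °C, then 20 µM final substrate was added. Fluorescence was read at ex 360/em 460 nm. Triplicate, mean ± SD; IC50 from curve fitting.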

[4] = Inhibition of human coronavirus NL63 M protease using Dabcyl-KTSAVLQ-SGFRKM-E(Edans)-NH2 as substrate incubated for 10 mins by fluorospectrometry
In short: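 0.5 μM final HCoV-NL63 Mpro preincubated 10 min at 37 °C with inhibitor (0–100 μM) in pH 7.3 Tris buffer (100 mM NaCl, 1 mM EDTA, 1 mM DTT). Cleavage of 20 μM Dabcyl-KTSAVLQ↓SGFRKM-E(Edans)-NH₂ followed by fluorescence at 460 nm with 360 nm excitation. IC50 from triplicate measurements, mean ± SD.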

[5] = tested on: Enterovirus A71; test: Antiviral activity against Enterovirus A71 infected in HuH7 cells expressing T7 RNA polymerase assessed as reduction in viral RNA replication incubated for 24 hrs by luciferase reporter gene assay; format: functional, organism-based; conditions: Enterovirus A, Huh-7, 24 h
In short: (§2)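 Huh-T7 cells (DMEM, 2 mM glutamine, penicillin/streptomycin, 10% FCS growth or 2% maintenance, G-418 400 μg·mL⁻¹) transfected with enteroviral replicon. Compound added in growth medium at 40 μM for screening or 0, 1.25, 2.5, 5, 10, 20, 40 μM for EC50. After 24 h, cells lysed and luciferase activity read. Triplicate or quadruplicate, mean ± SD.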

[6] = Antiviral activity against […] infected in HuH7 cells expressing T7 RNA polymerase assessed as reduction in viral RNA replication incubated for 24 hrs by luciferase reporter gene assay; format: functional, organism-based; conditions: B3, Huh-7, 24 h; in short: as §2
[7] = tested on: SARS-CoV; test: Antiviral activity against SARS coronavirus infected in HuH7 cells expressing T7 RNA polymerase assessed as reduction in viral RNA replication incubated for 24 hrs by luciferase reporter gene assay; format: functional, organism-based; conditions: Severe acute respiratory syndrome-related coronavirus, Huh-7, 24 h
In short: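 SARS-CoV replicon (DNA-launched, Renilla luciferase reporter) was transfected into Huh-T7 cells at 80–90% confluency. Compound at 0, 1.25, 2.5, 5, 10, 20 or 40 µM in growth medium was added after transfection. At 24 h, cells were lysed and luciferase activity measured. Runs were in triplicate or quadruplicate, reported as mean ± SD.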

[8] = Antiviral activity against […] infected in HuH7 cells expressing T7 RNA polymerase assessed as reduction in virus-induced cytopathic effect incubated for 2 days by non-radioactive cell proliferation assay; format: functional, organism-based; conditions: B3, Huh-7, 48 h
[9] = tested on: Human coronavirus 229E; test: Antiviral activity against Human coronavirus 229E infected in HuH7 cells expressing T7 RNA polymerase assessed as reduction in virus-induced cytopathic effect incubated for 48 hrs by Alamar blue based assay; format: functional, organism-based; conditions: Huh-7, 48 h
[10] = tested on: Middle East respiratory syndrome-related coronavirus; test: Antiviral activity against Middle East respiratory syndrome coronavirus infected in HuH7 cells expressing T7 RNA polymerase assessed as reduction in virus-induced cytopathic effect incubated for 2 days by non-radioactive cell proliferation assay; format: functional, organism-based; conditions: Huh-7, 48 h
[11] = tested on: Middle East respiratory syndrome-related coronavirus; test: Antiviral activity against Middle East respiratory syndrome coronavirus infected in Vero cells assessed as reduction in virus-induced cytopathic effect incubated for 3 days by non-radioactive cell proliferation assay; format: functional, organism-based; conditions: 72 h
[12] = tested on: SARS-CoV; test: Antiviral activity against SARS coronavirus infected in Vero E6 cells assessed as reduction in virus-induced cytopathic effect incubated for 2 days by non-radioactive cell proliferation assay; format: functional, organism-based; conditions: Severe acute respiratory syndrome-related coronavirus, Vero C1008, 48 h
[13] = tested on: Enterovirus A71; test: Antiviral activity against Enterovirus A71 infected in RD cells assessed as reduction in virus-induced cytopathic effect incubated for 3 days by MTS assay; format: functional, organism-based; conditions: Enterovirus A, 72 h
In short: (§3)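 CPE reduction assay. RD (EV-A71) or HeLa Rh (EV-D68, HRV) cells seeded 24 h earlier in medium with 2% FCS; HRV2/HRV14 medium contained 30 mM MgCl₂. Serial compound dilutions added with virus. At 3 days post infection, 5% MTS added for 1 h at 37 °C and OD498 read. EC50 taken as 50% protection versus controls by logarithmic interpolation; morphology also checked microscopically.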

[14] = tested on: enterovirus D68; test: Antiviral activity against Enterovirus D68 infected in HeLa Rh cells assessed as reduction in virus-induced cytopathic effect incubated for 3 days by MTS assay; format: functional, organism-based; conditions: Enterovirus D, 72 h; in short: as §3
[15] = tested on: rhinovirus A2; test: Antiviral activity against Human rhinovirus 2 infected in HeLa Rh cells assessed as reduction in virus-induced cytopathic effect incubated for 3 days by MTS assay; format: functional, organism-based; conditions: Rhinovirus A, 72 h; in short: as §3
[16] = tested on: rhinovirus B14; test: Antiviral activity against Human rhinovirus 14 infected in HeLa Rh cells assessed as reduction in virus-induced cytopathic effect incubated for 3 days by MTS assay; format: functional, organism-based; conditions: Rhinovirus B, 72 h; in short: as §3
[17] = Cytotoxicity against human HuH7 cells expressing T7 RNA polymerase assessed as reduction in cell viability incubated for 2 days by non-radioactive cell proliferation assay; format: cell-based, Huh-7
[18] = Cytotoxicity against human RD cells assessed as reduction in cell viability incubated for 3 days by MTS assay; format: cell-based
[19] = Cytotoxicity against human HeLa Rh cells assessed as reduction in cell viability incubated for 3 days by MTS assay; format: cell-based
[20] = Therapeutic index, ratio of CC50 for human HuH7 cells expressing T7 RNA polymerase to EC50 for […] infected in human HuH7 cells expressing T7 RNA polymerase; format: toxicity, cell-based; conditions: read-out: Ratio CC50/EC50
[21] = Therapeutic index, ratio of CC50 for human HuH7 cells expressing T7 RNA polymerase to EC50 for Human coronavirus 229E infected in human HuH7 cells expressing T7 RNA polymerase; format: toxicity, cell-based; conditions: read-out: Ratio CC50/EC50
In short: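 Huh7 cells were infected with HCoV-229E at […] for 1.5 h at 37 °C and washed. Complete DMEM containing inhibitor (0–40 µM) was added. […] CC50 came from a parallel AlamarBlue viability assay normalised to no-inhibitor and 1% Triton X-100 controls. Therapeutic index = CC50/EC50.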

[22] = Therapeutic index, ratio of CC50 for human HuH7 cells expressing T7 RNA polymerase to EC50 for Middle East respiratory syndrome coronavirus infected in human HuH7 cells expressing T7 RNA polymerase; format: toxicity, cell-based; conditions: read-out: Ratio CC50/EC50
[23] = Therapeutic index, ratio of CC50 for monkey Vero cells to EC50 for Middle East respiratory syndrome coronavirus infected in monkey Vero cells; format: toxicity, cell-based; conditions: read-out: Ratio CC50/EC50
[24] = Therapeutic index, ratio of CC50 for monkey Vero E6 cells to EC50 for SARS coronavirus infected in monkey Vero E6 cells; format: toxicity, cell-based, Vero C1008; conditions: read-out: Ratio CC50/EC50
[25] = Therapeutic index, ratio of CC50 for human RD cells to EC50 for Enterovirus A71 infected in human RD cells; format: toxicity, cell-based; conditions: read-out: Ratio CC50/EC50
In short: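 RD cells were seeded 24 h ahead in 2% FCS medium, then given compound serial dilutions plus EV-A71 (BRCR) inoculum. After 3 days, MTS was added for 1 h at 37 °C and OD498 read. EC50 was interpolated as the concentration giving 50% protection from CPE. CC50 was measured on uninfected host cells by viability or cytotoxicity kits. Index = CC50/EC50.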

[26] = Therapeutic index, ratio of CC50 for human HeLa Rh cells to EC50 for Enterovirus D68 infected in human HeLa Rh cells; format: toxicity, cell-based; conditions: read-out: Ratio CC50/EC50
[27] = Therapeutic index, ratio of CC50 for human HeLa Rh cells to EC50 for Human rhinovirus 2 infected in human HeLa Rh cells; format: toxicity, cell-based; conditions: read-out: Ratio CC50/EC50
[28] = Therapeutic index, ratio of CC50 for human HeLa Rh cells to EC50 for Human rhinovirus 14 infected in human HeLa Rh cells; format: toxicity, cell-based; conditions: read-out: Ratio CC50/EC50

## O=C(/C=C/c1ccccc1)N[C@@H](Cc1ccccc1)C(=O)N[C@@H](C[C@@H]1CCNC1=O)C(=O)C(=O)NCc1ccccc1
[1]
  pIC50: 5.91
[2]
  pIC50: 5.18
[3]
  pIC50: 5.71
[4]
  pIC50: < 4.30
[5]
  pEC50: 5.35
[6]
  pEC50: 5.35
[7]
  pEC50: 5.70
[8]
  pEC50: 4.85
[9]
  pEC50: 4.93
[10]
  pEC50: 8.32
[11]
  pEC50: 4.87
[12]
  pEC50: 5.24
[13]
  pEC50: 5.01
[14]
  pEC50: 6.32
[15]
  pEC50: 5.25
[16]
  pEC50: 5.37
[17]
  CC50 at 48 h: > 265 µM
[18]
  CC50 at 72 h: 97 µM
[19]
  CC50 at 72 h: 35.5 µM
[20]
  selectivity ratio: > 10
[21]
  selectivity ratio: > 10
[22]
  selectivity ratio: > 10
[23]
  selectivity ratio: > 10
[24]
  selectivity ratio: > 10
[25]
  selectivity ratio: > 10
[26]
  selectivity ratio: > 10
[27]
  selectivity ratio: > 15
[28]
  selectivity ratio: > 15
